In PubChem BioAssay AID493160 (Sanford-Burnham Center for Chemical Genomics, 2011):
Hit rate of the full screen: of about 340,000 compounds, about 540 (0.16%) were called active.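 How the source made its calls: active means inhibition above about 35% when tested at 20 µM (limit read from the data); inactive means the rest.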 Shown is part of a subset that was picked to be rich in actives.

These compounds were tested against Hexokinase HKDC1 (Homo sapiens) (UniProt Q2TB90) (assay: blockers of human HKDC1 enzyme activity – biochemical, fluorescence, uHTS, primary screen (AID 493160;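 further: plate controls were DMSO wells with enzyme for no effect and DMSO wells lacking enzyme for full effect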)). Conditions: recombinant HKDC1, G6PDH/diaphorase resazurin coupled fluorescence; at 20 µM; stronger effect = higher value.
Summary of the method: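 Assay system: recombinant HKDC1 hexokinase; detection: coupled resazurin fluorescence, excitation 525 nm, emission 613 nm; benchmarks: DMSO-plus-enzyme-mix negative control, buffer-substituted positive control; compound dosing: single 20 µM dose; schedule: 90 min at room temperature in dark; also added: glucose plus 1 mM ATP as hexokinase substrates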

Chain of Hexokinase HKDC1 (Homo sapiens) (Q2TB90 whole entry, looked up): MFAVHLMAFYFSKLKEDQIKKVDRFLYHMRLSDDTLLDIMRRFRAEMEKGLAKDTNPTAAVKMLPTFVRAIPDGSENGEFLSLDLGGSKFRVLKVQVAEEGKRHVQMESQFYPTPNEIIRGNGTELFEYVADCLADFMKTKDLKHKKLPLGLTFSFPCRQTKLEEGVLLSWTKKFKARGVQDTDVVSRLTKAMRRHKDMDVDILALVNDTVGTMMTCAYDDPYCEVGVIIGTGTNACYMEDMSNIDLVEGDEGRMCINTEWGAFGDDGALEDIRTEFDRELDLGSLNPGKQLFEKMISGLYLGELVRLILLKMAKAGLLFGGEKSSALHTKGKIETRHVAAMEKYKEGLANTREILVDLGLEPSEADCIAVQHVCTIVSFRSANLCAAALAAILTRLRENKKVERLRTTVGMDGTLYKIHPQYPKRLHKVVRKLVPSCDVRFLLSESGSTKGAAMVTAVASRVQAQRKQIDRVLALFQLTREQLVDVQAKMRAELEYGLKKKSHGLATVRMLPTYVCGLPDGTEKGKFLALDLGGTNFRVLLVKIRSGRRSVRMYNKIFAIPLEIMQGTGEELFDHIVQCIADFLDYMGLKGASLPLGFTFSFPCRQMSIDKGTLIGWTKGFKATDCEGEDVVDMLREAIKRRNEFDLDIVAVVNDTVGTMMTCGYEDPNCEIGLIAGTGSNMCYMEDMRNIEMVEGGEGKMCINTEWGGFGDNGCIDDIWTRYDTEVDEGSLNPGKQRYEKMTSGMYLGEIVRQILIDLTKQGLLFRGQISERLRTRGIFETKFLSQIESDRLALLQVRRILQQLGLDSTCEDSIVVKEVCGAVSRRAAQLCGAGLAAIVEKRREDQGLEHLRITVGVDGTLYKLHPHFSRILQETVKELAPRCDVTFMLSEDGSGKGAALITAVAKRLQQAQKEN

inhibition, active:
CCOC(=O)C1=C(c2ccc(OC)cc2)C(=O)c2ccccc2C1=O 81.4%, O=S(=O)(Nc1ccc(O)c2ccccc12)c1ccc(OC(F)(F)F)cc1 52%, O=C(NC1=CC(=O)c2ccccc2C1=O)c1ccccc1 54.1%, CCn1cc(C(=O)NCc2ccc3c(c2)OCO3)c2cc(OC)c(OC)cc2c1=O 37.8%, COc1ccc2c(c1)c(=Cc1ccc(N(C)C)cc1)c1cc(-c3ccccc3)[n+](C)n12 43.2%, O=c1ccc2c(-c3ccccc3S(=O)(=O)O)c3ccc(O)c(O)c3oc-2c1O 38.4%, CCCc1nc2oc3c(OCC)ncnc3c2c2c1COC(C)(C)C2 37.7%, CCC(=C/c1sc2ccc3ccccc3c2[n+]1C)/C=C1\Sc2ccc3ccccc3c2N1C 45%, Nc1ccc2nc3c(=O)[nH]c(=S)[nH]c3nc2c1 69.9%, CC(=O)N(C1=C(Cl)C(=O)c2ccccc2C1=O)c1ccc(C(=O)O)cc1 52.2%, CC(C)(C)Nc1c(N)c(=O)oc2ccccc12 44.6%, O=c1[nH]c2ccccc2n2c(-c3ccccc3)nnc12 46.7%

inhibition, inactive:
CCC(C)CN1CCC(CO)(Cc2ccccc2Cl)CC1 (stereo unspecified) -10.2%, COc1ccc2[nH]c3c(c2c1)CCN1C(=O)C(CC(=O)NCc2cccc(C(F)(F)F)c2)C[C@H](C(=O)N2CCOCC2)[C@@]31C (stereo partly specified) 5.85%, CCCN(CC(=O)Nc1ccccc1C)C(=O)c1ccc(OCC(=O)N2CCOCC2)c(OCC)c1 -2.45%, CC(C)(C)NC(=O)CSc1nnc(NC(=O)CCc2ccccc2)s1 -2.99%, CC1Cc2ccccc2N1S(=O)(=O)c1cccc(C(=O)OCC(=O)N2CCOCC2)c1 (stereo unspecified) -4.82%, O=C(Nc1cc(-c2nn(CC(=O)N3CCCCC3)c(=O)c3ccccc23)ccc1N1CCOCC1)c1ccc(Cl)cc1 -2.81%, Cc1cc(C)n(CCNC(=O)CC2C(=O)NCCN2Cc2ccc(C)o2)n1 (stereo unspecified) -9.7%, CCCc1nc2oc3c(=O)[nH]cnc3c2c2c1COC(C)(C)C2 27.4%, CCc1c(Nc2ccccc2Cl)nc(N)[nH]c1=O -5.05%, Cc1nc2ccc(N)nc2nc1C -5.39%, CC1CN(C2CCN(C(=O)COc3ccccc3)CC2)CC(C)O1 (stereo unspecified) 1.62%, O=C(NCC1CCCO1)c1ccc(S(=O)(=O)Nc2ccc(F)cc2)cc1 (stereo unspecified) 0.46%, COc1ccc(Nc2ncc(C(=O)N3CCN(c4ccccc4OC)CC3)c3ccccc23)cc1 3.14%, Cc1cc(C(=O)COC(=O)CNC(=O)c2ccc(F)cc2)c(C)n1Cc1ccco1 -4.86%, COc1cc(/C=C/C(=O)OCC(=O)N2CCOCC2)ccc1OCC#N -1.34%, COCCCNC(NC(=O)c1ccc(OC)cc1)C(Cl)(Cl)Cl (stereo unspecified) -2.25%, Cc1nc2nc(COc3ccccc3)[nH]n2c(=O)c1C 0.17%, CC1(C)OC(=O)C(=CSc2ccc(C(C)(C)C)cc2)C(=O)O1 -2.23%, N#Cc1ccc(C2N=C(c3ccccc3)NO2)cc1 (stereo unspecified) 0.41%, CCN(CC(=O)Nc1ccc2c(c1)OCO2)S(=O)(=O)c1ccccc1 -0.97%, Cc1cccc([C@@H]2[C@@H]3C(=O)N(C)C(=O)[C@@H]3[C@@H]3C(=O)Nc4ccccc4C(=O)N23)c1 -0.25%, CC1CN(C2CCCCC2)c2nc3c(c(=O)n(C)c(=O)n3C)n2C1 (stereo unspecified) 3.52%, Cc1ccsc1C(=O)OCC(=O)c1cc(C)n(CC2CCCO2)c1C (stereo unspecified) 1.95%, CC1(C)CC(=O)C=C(c2ccc3ncccc3c2)C1 11.6%, Cc1ccc2c(c1)N(S(=O)(=O)c1cc(-c3cc(C)no3)ccc1C)CCO2 1.39%, CN(C)c1ccc(C(=S)N2CCN(C(=S)Nc3ccc(Cl)cc3)CC2)cc1 7.9%, Cc1ccc(OS(=O)Nc2cccc3nccnc23)cc1 (stereo unspecified) 6.4%, COCc1c(C(=O)N/N=C\c2cccnc2)nnn1-c1nonc1N -3.41%, Cc1ccc(CNC(=O)CCNS(=O)(=O)c2cccc3nonc23)cc1 10.6%, Cc1ccnc(SCC(=O)Nc2cccc(S(=O)(=O)N3CCOCC3)c2)n1 0.74%, O=S(N1CCCCCC1)C12CC3CC(CC(C3)C1)C2 (stereo unspecified) -7.44%, C/C(=N\NC(=O)COc1ccc(C)cc1[N+](=O)[O-])c1ccc2c(c1)OCCO2 2.16%, CC(=O)Nc1ccc(S(=O)(=O)N(CCc2ccccc2)CC(=O)N/N=C/c2ccc(C(=O)O)cc2)cc1 -2.7%, COc1ccc(CCNC(=O)C(Sc2ccccn2)c2ccccc2)cc1OC (stereo unspecified) -5.11%, CN(C(=O)CSc1cccc[n+]1[O-])C1CCCCC1 -5.14%, COC(=O)[C@H](Cc1ccccc1)NC(=O)Nc1ccc(S(N)(=O)=O)cc1 1.79%, CC(C)(C)OC(=O)N(Cc1ccccc1)Cc1ccc(OCc2cccc(NC(=O)c3ccccc3)c2)cc1 -0.76%, CCOC(=O)c1ccccc1NC(=O)COC(=O)C(Cc1c[nH]c2ccccc12)NC(C)=O (stereo unspecified) 0.25%, O=C(CC1NCCc2ccccc21)Nc1cccc(Cl)c1 (stereo unspecified) 8.29%, O=[N+]([O-])c1ccc(N2CCN(c3ccc(F)cc3)CC2)cn1 3.5%, COc1ccc(S(=O)(=O)N2CCCC2CNC(=O)C(=O)NC2CC2)cc1 (stereo unspecified) 0.83%, Cc1onc(-c2ccc(Cl)cc2)c1-c1ccnn1S(=O)(=O)c1ccc(Cl)cc1 0.4%, CCOC(=O)C1CCN(C(=O)CC2C(=O)N(Cc3ccccc3)C(C)c3nc4ccccc4n32)CC1 (stereo unspecified) -7.65%, O=C(/C=C/c1cccc(C(F)(F)F)c1)N1CCN(c2ccccn2)CC1 3.47%, CCCCc1nc(SCC(=O)Nc2nnc(C(C)C)s2)n[nH]1 -4.74%, COc1ccc(OCCCC(=O)Oc2ccc(OC)cc2)cc1 -15%, CCOC(=O)CSc1nncc2ccc(OC)c(OC)c12 -9.31%, COc1ccc(-c2csc3ncnc(Oc4ccc5c(C)cc(=O)oc5c4)c23)cc1 6.07%, Cc1ccc(CN2CCNC(=O)C2CC(=O)NCc2csc(C(C)C)n2)cc1 (stereo unspecified) -3.03%, CCOc1ccc(N2C(=O)CN(c3cccc4ccccc34)C2=S)cc1 -10.4%, O=C(CNC(=O)c1cc(=O)[nH]c2ccccc12)Nc1ccc(F)c(F)c1 -8.3%, O=C1Nc2cc(C(=O)N3CCC(N4CCCCC4)CC3)ccc2S/C1=C\c1ccccc1 -1.91%, N/C(=N\c1nc2ccccc2o1)NC(=O)C(Cc1ccccc1)N1C(=O)c2ccccc2C1=O (stereo unspecified) -5.13%, Fc1ccccc1OCCSc1nc2ccccc2o1 7.74%, CC1CCCC(NC(=O)COC(=O)[C@@H]2CC(O)CN2S(=O)(=O)c2ccc3c(c2)OCCO3)C1C (stereo partly specified) -2.96%, COc1ccc(NC(=O)CCC(=O)Nc2cc(OC)c(NC(=O)c3ccco3)cc2OC)c(OC)c1 1.97%, Cc1nnnn1/C(=C\c1ccccc1)C(=O)OCC(=O)N1CC2(C)CC1CC(C)(C)C2 (stereo unspecified) -1.75%, COc1ccc(C(=O)Nc2cc(S(=O)(=O)N3CCCC3)ccc2Cl)cc1 1.91%, CCS(=O)(=O)N1Cc2ccccc2CC1C(=O)Nc1ccc(OC)cc1OC (stereo unspecified) -2.83%, CC(Cc1cccs1)N(Cc1ccc(Cl)cc1)C(=O)c1ccncc1 (stereo unspecified) 3.31%, CC(CNC(=O)c1ccc(N)cc1)NC(=O)c1ccc(N)cc1 (stereo unspecified) -6.68%, O=C(CSc1ccc(-c2ccco2)nn1)NCc1ccc2c(c1)OCO2 -3.81%, O=C(c1cccnc1)N(Cc1ccccc1)C(=O)c1cccnc1 -5.95%, C#CCOCCOCCOCCNc1nc(N2CCN(C(=O)C([C@@H](C)CC)n3cc(C(N)COC(=O)C(F)(F)F)nn3)CC2)nc(N2CCN(C(=O)[C@H](Cc3ccc(O)cc3)n3cc(C(N)[C@H](C)CC)nn3)CC2)n1 (stereo partly specified) 1.5%, N#CCSc1nc2ccc(N3CCOCC3)cc2c(=O)n1CCc1ccccc1 10.5%, CCc1[nH]nc(C(=O)N2CCCC(CNS(=O)(=O)c3cccs3)C2)c1C (stereo unspecified) -4.96%, COc1ccc(N2CCN(C(=O)C3CCN(C(=O)c4ccccc4Cl)CC3)CC2)cc1 -1.69%, Cn1c2ccccc2c2cc(/C=C(\NC(=O)c3ccccc3)C(=O)NCC(=O)O)ccc21 -5.19%, COc1ccccc1CNS(=O)(=O)c1ccc(C)cc1 -4.09%, COc1cc(OC)c(C(=O)NCc2ccc3c(c2)OCO3)cc1OC -0.69%, CCOC(=O)CCP(=O)(O)C(O)(c1ccccc1)c1ccccc1 -11.5%, CC(=O)N1CC(=O)N(CC(=O)Nc2ccc(Br)cc2)C1=S -1.64%, CCC(C)c1ccc(O)c(/C=N/O)c1 (stereo unspecified) -1.01%, CCN(C[C@H]1N[C@@](Cc2ccccc2)(C(=O)OC)[C@H]2C(=O)N(Cc3ccccc3)C(=O)[C@@H]12)C(=O)c1ccc(C)cc1 -6.61%
